Compound activity (PubChem)
Hits are enriched below; roughly 12% of the tested compounds scored in any of these assays.
MT stabilizer – microtubule stabilizers in HeLa cells, primary screen, imaging, high-content imaging. HeLa tubulin immunostaining HCS, 24 h; share of cells brighter than vehicle mean+2SD. % tubulin-high responders, % at 10 µM. hit rate 0.83% among 200,000;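 active means plate Z-score above 3 for both tubulin-high and condensed-nucleus cell shares, with cell loss under 80%, at 10 µM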;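 further: anti alpha tubulin signal scored within the nucleus-defined area of each cell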
CHOP inh – inhibitors of CHOP promoter induction, primary screen, cell-based, unfolded protein response, luciferase reporter; CHO-K1 CHOP-promoter luciferase, tunicamycin-induced, 15-18 h; inhibition, % at 10 µM; hit rate 3.8% among 220,000;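 active means compounds that reduced the stress-induced luciferase reporter signal by more than about 70% of percent inhibition, limit read from the data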;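 further: 0% = tunicamycin plus vehicle and 100% = wells without tunicamycin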
L major viab – Leishmania major promastigote growth inhibition, primary screen; Leishmania major promastigotes, resazurin fluorescence viability; inhibition, % at 10 µM; hit rate 9% among 200,000; AID 1063, 2008; in the data active means inhibition above about 50%;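 further: promastigotes grown with compound for 44 hours at 28 °C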
Autophagy HCS – autophagy modulators in MEF cells, primary screen, imaging, high-content, MEF GFP-LC3. MEF GFP-LC3 puncta imaging; test concentration mostly 10 µM. calls only at 10 µM (by protocol). hit rate 0.98% among 190,000. AID 463193, 2010;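 active means percentage of spot-positive cells more than 3 SD above its plate mean, without a fluorescence outlier flag or 80% toxicity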;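 further: spot-positive cell cutoff set from DMSO-treated cells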
b-catenin transl – modulators of beta-catenin nuclear translocation, primary screen, imaging, HeLa cells, immunofluorescence, high-content | hit rate 0.3% among 190,000 | AID 1665, 2009 | nuclear translocation activity, % at 5 µM;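 active means nuclear translocation activity above 50% at 5 µM, with a well cell count of 50 or more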;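 further: per-cell ratio of nuclear to cytoplasmic median beta-catenin stain intensity; plate controls were DMSO negative control for no effect and GSK-3 inhibitor IX positive control for full effect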
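Technique: fluorescence imaging of beta-catenin antibody stain plus DAPI / Material: human HeLa cell line / Incubation: compound treatment 24 h, 37°C, 5% CO2 / Read-out basis: % activation of per-cell nuclear versus cytoplasmic median beta-catenin signal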
Dynein cargo inh – inhibitors of GR-EGFP nuclear translocation, primary screen, dynein cargo transport inhibitor project, imaging, high-content, 3617.4 mouse cells. test concentration mostly 20 µM; stimulated with dexamethasone, 1 µM; active compounds read low. z-score, hits read low. hit rate 0.47% among 220,000. AID 1381, 2008;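 active means plate z-score of nuclear minus cytoplasmic receptor signal below a set negative limit, without overly bright fluorescence or cell loss, cut at about -3.5 in these data, passing the limit was not always enough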;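 further: z-score of nuclear minus cytoplasmic ring GR-EGFP intensity difference per well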
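Buffer or medium – tet-free medium with charcoal-stripped serum · Signal – automated 10x imaging of fixed Hoechst-stained cells · Also added – dexamethasone agonist, 1.0 µM final, for 30 min · Incubation – induction 48 h, compound 1 h, agonist 30 min · Read-out – GR-EGFP nuclear translocation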
Numbers without * were called inactive; i = inactive; . = not tested or not shown; + = active, no number.

SMILES	MT stabilizer	CHOP inh	L major viab	Autophagy HCS	b-catenin transl	Dynein cargo inh
CC(=O)C1=C(C)OC(N)=C(C#N)C1c1cccc2ccccc12 (stereo not given)	.	2	.	.	1	-2.1
Cc1ccc(S(=O)(=O)/N=C2/NC(=O)/C(=C/c3cccnc3)S2)cc1	4	-32	-13	i	2	0.28
Cc1cccc(OCC(=O)Nc2ccccc2C(F)(F)F)c1	3	12	-3	i	-5	0.83
CCOC(=O)c1ccc(-c2c(C(=O)OCC)oc3cc(O)c(CC)cc3c2=O)o1	2	57	-3	i	.	-0.081
CCCC(c1nnnn1CC1CCCO1)N1CCN(c2nc3ccccc3s2)CC1 (stereo not given)	4	22	94*	i	2	2.5
COc1ccc(C(=O)NNS(=O)(=O)c2ccccc2)cc1	4	17	-9	i	0	0.024
COc1ccc(C2(C)NC(=O)N(CC(=O)Nc3ccc(-c4nc5ccc(C)cc5s4)cc3)C2=O)cc1 (stereo not given)	4	71*	30	i	10	-0.82
Cn1cc([C@@H]2C[C@H]3CN(Cc4cccc(Cl)c4)C(=O)[C@]34CCCN24)c2ccccc21	7	24	30	i	2	-0.37
CCOC(=O)C1C(c2cccs2)NC(=O)NC1(O)C(F)(F)F (stereo not given)	2	14	-6	i	-1	-0.16
O=C1/C(=C\c2ccc(C(F)(F)F)cc2)CSc2sccc21	.	5	.	.	-2	1.5
O=S(=O)(Nc1ccc(O)c(CN2CCCCC2)c1)c1ccccc1	2	2	99*	i	-8	-0.83
CN(C)c1ccc(/C=N/NC(=O)c2ccc(Cl)cc2)cc1	1	2	-7	i	.	-0.4
CN1CCN(C2=Cc3ccccc3Sc3cc(F)c(F)cc32)CC1	6	24	101*	i	.	-3.3
O=C(NC1CCCCC1)C(c1ccc2ncccc2c1)N(Cc1cccs1)C(=O)c1cccs1 (stereo not given)	3	1	49	i	.	1.6
O=[N+]([O-])c1cc(Cl)ccc1Sc1cccc2cccnc12	3	51	18	i	.	1.4
O=C(CN1CCN(Cc2ccc3c(c2)OCO3)CC1)Nc1ccc2c(c1)OCO2	2	14	92*	i	-2	0.39
Cc1nnc(SCC(=O)Nc2ccccc2NC(=O)CSc2nnc(C)s2)s1	4	17	-5	i	-8	-0.65
O=S1(=O)c2ccccc2N=NN1Cc1cc(Cl)cc(Cl)c1	2	92*	-2	i	0	0.27
O=C1/C(=C/c2ccsc2)N2CCC1CC2	.	2	.	.	0	-0.21
C=C(C)CNC(=S)N/N=C1\CCCCc2ccccc21	3	12	99*	i	2	0.16
C(#Cc1ccccc1)C[N+]1(CC#Cc2cccc3ccccc23)CCOCC1	2	13	100*	i	0	1.2
O=C(CCn1c(=O)[nH]c2ccccc2c1=O)N1CCN(c2cccc(C(F)(F)F)c2)CC1	3	40	-4	i	-4	-0.23
COc1cccc2cc(C(C)N(CCCN3CCOCC3)C(=S)Nc3cc(C)cc(C)c3)oc12 (stereo not given)	2	7	13	i	0	0.54
CCOC(=O)c1c(CN2CCN(C)CC2)oc2ccc(OC)cc12	4	-2	8	i	0	-0.085
O=C(CSc1ccc2ccccc2n1)Nc1ccc(N2CCOCC2)cc1	2	15	4	i	2	0.68
CN(C)c1nc(-c2ccc([N+](=O)[O-])cc2)cs1	3	72*	-4	i	-2	0.43
O=C(CCc1ccc(S(=O)(=O)N2CCOCC2)cc1)Nc1nc(COc2ccccc2)cs1	4	55	96*	i	-4	-0.74
CC(=O)Oc1ccc(C(=O)O)cc1OC(C)=O	3	21	-7	i	2	-0.34
